According to article PMC7080202 (Medicinal Chemistry Research, 2013):
“Also recorded” adds a separate entry of the source. Read-outs that look alike come from different tables or passages of the source.

Tests used:
[1] = tested on: Cytomegalovirus Davis strain; experiment: microbe, parasite or virus in culture; format: cell-based; settings: Human betaherpesvirus 5, HEL, read-out: EC50 Cytomegalovirus Davis strain
[2] = tested on: Herpes simplex virus-1 (KOS); experiment: microbe, parasite or virus in culture; format: cell-based, herpes simplex virus type 1; settings: Human alphaherpesvirus 1, HEL, read-out: EC50 Herpes simplex virus-1 (KOS)
[3] = tested on: Herpes simplex virus-2 (G); experiment: microbe, parasite or virus in culture; format: cell-based, herpes simplex virus type 2; settings: Human alphaherpesvirus 2, HEL, read-out: EC50 Herpes simplex virus-2 (G)
[4] = tested on: Vaccinia virus; experiment: microbe, parasite or virus in culture; format: cell-based; settings: Orthopoxvirus vaccinia, HEL, read-out: EC50 Vaccinia virus
[5] = tested on: Vesicular stomatitis virus; experiment: microbe, parasite or virus in culture; format: cell-based; settings: Vesicular stomatitis virus, HEL, read-out: EC50 Vesicular stomatitis virus
[6] = tested on: Herpes simplex virus-1TK-KOS ACV^r; experiment: microbe, parasite or virus in culture; format: cell-based, herpes simplex virus type 1; settings: Human alphaherpesvirus 1, HEL, read-out: EC50 Herpes simplex virus-1TK-KOS ACV^r
[7] = tested on: Feline herpes virus; experiment: Antiviral CPE assay, feline herpes virus in CRFK cells; format: cell-based; settings: CRFK, read-out: EC50 Feline herpes virus
[8] = tested on: Coxsackie virus B4; experiment: microbe, parasite or virus in culture; format: cell-based; settings: Enterovirus B, B4, HeLa, read-out: Antiviral activity EC50 Coxsackie virus B4
[9] = tested on: Para-influenza-3 virus; experiment: organism not typed; format: cell-based, parainfluenza-3 virus; settings: Vero, read-out: Antiviral activity EC50 Para-influenza-3 virus
[10] = tested on: Reovirus-1; experiment: organism not typed; format: cell-based; settings: Vero, read-out: Antiviral activity EC50 Reovirus-1
[11] = tested on: Sindbis virus; experiment: microbe, parasite or virus in culture; format: cell-based; settings: Sindbis virus, Vero, read-out: Antiviral activity EC50 Sindbis virus
[12] = tested on: Coxsackie virus B4; experiment: microbe, parasite or virus in culture; format: cell-based; settings: Enterovirus B, B4, Vero, read-out: Antiviral activity EC50 Coxsackie virus B4
[13] = tested on: Punta Toro virus; experiment: microbe, parasite or virus in culture; format: cell-based; settings: Punta Toro virus, Vero, read-out: Antiviral activity EC50 Punta Toro virus
[14] = tested on: Influenza B; experiment: Anti-influenza virus activity, influenza B in MDCK cells; format: cell-based, influenza B virus B/Hong Kong/5/72; settings: Influenza B virus, MDCK
[15] = tested on: Human embryonic lung cell cultures; experiment: Cytotoxicity; format: cell-based
How it was run: (§1)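 Cell cultures incubated with varying concentrations of test compound, then examined by microscopy. MCC is the lowest concentration that causes a microscopically detectable alteration of normal cell morphology. HEL, Vero and HeLa lines were monitored regularly for mycoplasma and found free of it.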

[16] = tested on: Crandell-Rees feline kidney cells; experiment: Cytotoxicity; format: cell-based
[17] = tested on: HeLa cell cultures; experiment: Cytotoxicity; format: cell-based
How it was run: as §1

[18] = tested on: Vero cell cultures; experiment: Cytotoxicity; format: cell-based
How it was run: as §1

[19] = tested on: MDCK cells; settings: microscopically detectable alteration of normal cell morphology
[20] = in vitro; settings: dog
[21] = tested on: mouse-skin papillomas induced by DMBA and TPA; experiment: Two-stage mouse-skin carcinogenesis test; format: in vivo
How it was run: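 Specific pathogen-free female ICR mice, 6 weeks old, about 30 g, 15 per group, kept at 24 ± 2 °C. Shaved backs were initiated with DMBA (100 μg, 390 nmol) in 0.1 ml acetone. One week later, TPA (1 μg, 1.7 nmol) in acetone was applied twice weekly. Test compound (85 nmol) in 0.1 ml acetone was applied topically 1 h before each TPA. Papillomas were scored weekly for 20 weeks as % mice bearing papillomas and mean papillomas per mouse.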

[22] = tested on: Influenza A H1N1 subtype; experiment: Anti-influenza virus activity, influenza A H1N1 in MDCK cells; format: cell-based, influenza A virus A/Puerto Rico/8/34 (H1N1); settings: H1N1, H3N2 and influenza B; below the non-toxic concentration of 100 µM
[23] = read-out: Antiviral EC50 Influenza B MTS
[24] = read-out: Antiviral EC50 Influenza B Visual CPE score

| Compound | EC50 [1] [µM] | EC50 [2] [nM] | EC50 [3] [µM] | EC50 [4] [µM] | EC50 [5] [µM] | EC50 [6] [µM] | EC50 [7] [µM] | EC50 [8] [µM] | EC50 [11] [µM] | EC50 [12] [µM] | EC50 [14, 23] [µM] | EC50 [14, 24] [µM] | Minimum cytotoxic concentration [15] [µM] | Minimum cytotoxic concentration [16] [µM] | Minimum cytotoxic concentration [17] [µM] | Minimum cytotoxic concentration [18] [µM] | Cytotoxicity Minimum cytotoxic concentration [19] | CC50 [20] [µM] | further results |
| --- | --- | --- | --- | --- | --- | --- | --- | --- | --- | --- | --- | --- | --- | --- | --- | --- | --- | --- | --- |
| O=C1/C(=N\NC(=S)NN=Cc2ccccc2)c2ccccc2N1Cc1ccccc1 [4g, 3-{[(3Z)-1-benzyl-2-oxo-2,3-dihydro-1H-indol-3-ylidene]amino}-1-[(phenylmethylidene)amino]thiourea] | > 100 | > 100000 | > 100 | > 100 | > 100 | > 100 | > 100 | > 20 | > 100 | > 100 | > 100 | > 100 | ≥100 | ≥100 | 100 | >100 | >100 | > 100 | EC50 [9]: > 100 µM; EC50 [10]: > 100 µM; EC50 [13]: > 100 µM |
| O=C(N/N=C1\C(=O)Nc2ccccc21)N/N=C1\C(=O)Nc2ccccc21 [6a, 1,3-Bis({[(3Z)-2-oxo-2,3-dihydro-1H-indol-3-ylidene]amino})urea] | > 100 | > 100000 | > 100 | > 100 | > 100 | > 100 | > 100 | > 100 |  |  | > 100 | > 100 | ≥100 | >100 | >100 | 100 | >100 | > 100 |  |
| O=C(N/N=C1\C(=O)Nc2ccc(Cl)cc21)N/N=C1\C(=O)Nc2ccc(Cl)cc21 [6b, 1,3-Bis({[(3Z)-5-chloro-2-oxo-2,3-dihydro-1H-indol-3-ylidene]amino})urea] | > 20 | > 100000 | > 100 | > 100 | > 100 | > 100 | 19.7 | > 100 | > 20 | > 20 | > 100 | > 100 | 100 | >100 | >100 | 100 | >100 | > 100 | EC50 [9]: > 20 µM; EC50 [10]: > 20 µM; EC50 [13]: > 20 µM; chemoprevention / anti-tumor promoting activity (in words) ([21]; 85 nmol topical): moderate protection; papillomas/mouse ([21]; 85 nmol topical, 10 weeks of promotion): 1.2 papillomas/mouse; papillomas/mouse ([21]; 85 nmol topical, 15 weeks of promotion): 3.9 papillomas/mouse; percentage of papillomas (mice with papillomas) ([21]; 85 nmol topical, after week 17): 100%; papillomas/mouse ([21]; 85 nmol topical, week 20): 6.1 papillomas/mouse |
| Cc1ccc2c(c1)/C(=N/NC(=O)N/N=C1\C(=O)Nc3ccc(C)cc31)C(=O)N2 [6c, 1,3-Bis({[(3Z)-5-methyl-2-oxo-2,3-dihydro-1H-indol-3-ylidene]amino})urea] | > 100 | > 100000 | > 100 | > 100 | > 100 | > 100 | 55.1 | > 100 | > 20 | > 20 | > 20 | > 20 | >100 | >100 | >100 | 100 | ≥20 | 46 | EC50 [9]: > 20 µM; EC50 [10]: > 20 µM; EC50 [13]: > 20 µM; chemoprevention / anti-tumor promoting activity (in words) ([21]; 85 nmol topical): highest chemoprevention activity; also recorded: stronger chemoprevention activity; percentage of papilloma-bearing mice ([21]; 85 nmol topical before each TPA, during weeks 10–15): 40–70%; percentage of papilloma-bearing mice ([21]; 85 nmol topical, week 18): 90%; papillomas/mouse ([21]; 85 nmol topical, week 20): 5.1 papillomas/mouse; percentage of papilloma-bearing mice ([21]; 85 nmol topical, week 20): 100% |
| O=C1Nc2ccccc2/C1=N/NC(=S)N/N=C1\C(=O)Nc2ccccc21 [6e, 1,3-Bis({[(3Z)-2-oxo-2,3-dihydro-1H-indol-3-ylidene]amino})thiourea] | > 20 | > 100000 | > 100 | > 100 | > 100 | > 100 | > 100 | > 100 |  |  | 48 ± 31 | 39 ± 5.5 | 100 | >100 | >100 | 100 | >100 | > 100 | anti-influenza activity (in words) [22]: some activity |
| Nc1ncnc2c1ncn2C[C@H](O)CO [(S)-DHPA, reference compound] |  |  |  |  |  |  |  | > 250 | > 250 | > 250 |  |  |  |  | >250 | >250 |  |  | EC50 [9]: > 250 µM; EC50 [10]: > 250 µM; EC50 [13]: > 250 µM |
| Nc1nc2c(ncn2COCCO)c(=O)[nH]1 [Acyclovir, reference compound] |  | 400 | 0.2 | > 250 | > 250 | 22 |  |  |  |  |  |  |  |  |  |  |  |  |  |
| NC12CC3CC(CC(C3)C1)C2 [Amantadine, reference compound] |  |  |  |  |  |  |  |  |  |  | > 200 | > 200 |  |  |  |  | >200 | > 200 |  |
| O=c1[nH]c(=O)n([C@H]2C[C@H](O)[C@@H](CO)O2)cc1/C=C/Br [Brivudin, reference compound] |  | 40 | 112 | 4 | > 250 | 50 |  |  |  |  |  |  | >300 |  |  |  |  |  |  |
| Nc1ccn(C[C@@H](CO)OCP(=O)(O)O)c(=O)n1 [Cidofovir, reference compound] | 0.78 ± 0.49 | 2000 | 1 | 22 | > 250 | 0.9 |  |  |  |  |  |  | >300 |  |  |  |  |  |  |
| Nc1nc(O)c2ncn(COC(CO)CO)c2n1 [Ganciclovir, reference compound] | 5.5 ± 2.36 | 20 | 0.01 | > 100 | > 100 | 4 | 1.4 |  |  |  |  |  | >350 | >100 |  |  |  |  |  |
| CCC(CC)O[C@@H]1C=C(C(=O)O)C[C@H](N)[C@H]1NC(C)=O [Oseltamivir carboxylate, reference compound] |  |  |  |  |  |  |  |  |  |  | 2.5 ± 0.7 | 6.7 ± 5.3 |  |  |  |  | >100 | > 100 |  |
| NC(=O)c1ncn([C@@H]2O[C@H](CO)[C@@H](O)[C@H]2O)n1 [Ribavirin, reference compound] |  |  |  |  |  |  |  | 112 | > 250 | 250 | 2.45 ± 0.25 | 2.4 ± 1.6 |  |  | >250 | >250 | >100 |  |  |
| CC(N)C12CC3CC(CC(C3)C1)C2 (centres unmarked) [Rimantadine, reference compound] |  |  |  |  |  |  |  |  |  |  | > 200 | > 200 |  |  |  |  | >200 | > 200 |  |
